In PMC3229621 (Biochemical pharmacology, 2011):

Columns and labels:
CYP26A1 [1] = biological target: T1, CYP26A1 (Homo sapiens, UniProt O43174); test: Depletion of 4-OH-RA, 18-OH-RA and 4-oxo-RA by recombinant CYP26A1; format: in vitro ADME; settings: for kdep (depletion rate constant): CYP26A1, 200 nM initial substrate, mono-exponential decay; for fold efficiency of CYP26A1 over CYP26B1 in depleting substrate: CYP26A1 vs CYP26B1
T1 sequence (O43174 1-497): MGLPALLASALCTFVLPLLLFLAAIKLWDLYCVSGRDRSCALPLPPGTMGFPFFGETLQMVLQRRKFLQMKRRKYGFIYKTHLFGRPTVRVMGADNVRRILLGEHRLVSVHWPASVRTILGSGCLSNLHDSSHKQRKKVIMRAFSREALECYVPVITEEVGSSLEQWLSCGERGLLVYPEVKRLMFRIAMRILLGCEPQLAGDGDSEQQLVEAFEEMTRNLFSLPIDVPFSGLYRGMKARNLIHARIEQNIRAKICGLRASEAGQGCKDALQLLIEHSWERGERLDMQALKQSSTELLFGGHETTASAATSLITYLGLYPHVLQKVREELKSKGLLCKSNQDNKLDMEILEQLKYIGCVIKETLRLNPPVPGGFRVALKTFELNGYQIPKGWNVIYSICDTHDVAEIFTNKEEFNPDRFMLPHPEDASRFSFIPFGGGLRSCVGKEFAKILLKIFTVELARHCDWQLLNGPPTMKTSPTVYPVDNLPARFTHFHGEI

CYP26B1 [2] = biological target: T2, CYP26B1 (Homo sapiens, UniProt Q9NR63); test: Depletion of 4-OH-RA, 18-OH-RA and 4-oxo-RA by recombinant CYP26B1; format: in vitro ADME; settings: 200 nM initial substrate, mono-exponential decay
T2 sequence (Q9NR63 1-512): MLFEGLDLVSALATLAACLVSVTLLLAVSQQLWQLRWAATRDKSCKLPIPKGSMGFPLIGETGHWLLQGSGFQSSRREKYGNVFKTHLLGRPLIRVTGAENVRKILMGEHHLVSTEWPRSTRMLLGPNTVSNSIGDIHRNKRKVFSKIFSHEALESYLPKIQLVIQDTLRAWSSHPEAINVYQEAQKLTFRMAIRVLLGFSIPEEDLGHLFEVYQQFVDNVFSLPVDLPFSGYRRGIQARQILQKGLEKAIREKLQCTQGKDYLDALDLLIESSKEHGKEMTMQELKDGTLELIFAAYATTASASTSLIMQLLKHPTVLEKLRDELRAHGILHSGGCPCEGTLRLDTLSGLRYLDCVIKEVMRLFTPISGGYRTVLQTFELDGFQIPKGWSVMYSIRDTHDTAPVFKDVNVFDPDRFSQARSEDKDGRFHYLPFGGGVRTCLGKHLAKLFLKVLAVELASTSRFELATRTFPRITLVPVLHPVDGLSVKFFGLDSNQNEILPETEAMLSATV

CYP26B1 [3] = biological target: T2, CYP26B1; test: Kinetics of 4-OH-RA and 18-OH-RA formation from atRA by recombinant CYP26B1; settings: substrate atRA
purified CYP26B1 = biological target: T3, purified CYP26B1 (Homo sapiens, UniProt Q9NR63); test: Ligand-induced binding spectra with purified CYP26B1
T3 sequence (Q9NR63 1-512): T2 sequence (Q9NR63 1-512)
How it was run: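 Human CYP26B1 expressed in Sf9 insect cells, solubilized with NP40 and cholate, and purified on a Talon cobalt affinity column. Active P450 was quantified by CO difference spectrum. Enzyme at 235 pmol/mL in 100 mM KPi (pH 7.4) with 20% glycerol; absolute spectrum recorded first. Test ligand was added to test and reference cuvettes in 12.5 nM steps until saturation and maximal absorbance change.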

CYP3As and CYP2C8 = settings: by CYP3As and CYP2C8; cited from earlier work
CYP26A1 [4] = biological target: T1, CYP26A1; test: Kinetics of 4-OH-RA and 18-OH-RA formation from atRA by recombinant CYP26A1
[5] = substrate: CC1=C(/C=C/C(C)=C/C=C/C(C)=C/C(=O)O)C(C)(C)CCC1; test: cells, lysate or membranes named; settings: other: substrate atRA, 37.0 °C

CC1=C(/C=C/C(C)=C/C=C/C(C)=C/C(=O)O)C(C)(C)CCC1O (centres unmarked) [4-OH-RA]
kdep (depletion rate constant) (CYP26A1 [1]): 0.00167 ± 0.00017 s⁻¹
fold efficiency of CYP26A1 over CYP26B1 in depleting substrate (CYP26A1 [1]): 2–4 fold
kdep (depletion rate constant) (CYP26B1 [2]): 0.0005 ± 0.00017 s⁻¹

CC1=C(/C=C/C(C)=C/C=C/C(C)=C/C(=O)O)C(C)(C)CCC1=O [4-oxo-RA]
kdep (depletion rate constant) (CYP26A1 [1]): 0.00083 ± 0.00017 s⁻¹
fold efficiency of CYP26A1 over CYP26B1 in depleting substrate (CYP26A1 [1]): 2–4 fold
kdep (depletion rate constant) (CYP26B1 [2]): 0.00033 ± 0 s⁻¹

CC(/C=C/C1=C(CO)CCCC1(C)C)=C\C=C\C(C)=C\C(=O)O [18-OH-RA, 18-hydroxyretinoic acid]
kdep (depletion rate constant) (CYP26A1 [1]): 0.002 ± 0.00017 s⁻¹
fold efficiency of CYP26A1 over CYP26B1 in depleting substrate (CYP26A1 [1]): 2–4 fold
kdep (depletion rate constant) (CYP26B1 [2]): 0.0005 ± 0.00017 s⁻¹

CC1=C(/C=C/C(C)=C/C=C/C(C)=C/C(=O)O)C(C)(C)CCC1 [atRA, All-trans-retinoic acid]
18-OH-RA formation by CYP26B1 (CYP26B1 [3]): could be detected but the formation was insufficient to determine kinetic constants
Vmax of CYP26B1 mediated 4-OH-RA formation relative to CYP26A1 (CYP26B1 [3]): 10%
fold higher intrinsic clearance by CYP26B1 than by CYP3A4 and CYP2C8 (CYP26B1 [3]): approximately 100 fold
Clint, 4-OH RA formation (CYP26B1 [3]; CYP26B1): 43 µL/min/pmol P450
Vmax, 4-OH RA formation (CYP26B1 [3]; CYP26B1): 0.81 ± 0.2 pmol/min/pmol P450
binding of atRA with CYP26B1 (magnitude of difference spectrum) (purified CYP26B1; atRA concentration dependent): tight binding
ligand-induced difference spectrum type (purified CYP26B1; purified CYP26B1 235 pmol/mL, atRA 10 nM to 500 nM, low-to-high spin shift of heme iron): type I difference spectrum
Vmax for atRA hydroxylation (CYP3As and CYP2C8): 2–5 pmol/min/pmol P450
intrinsic clearance of atRA metabolism (CYP3As and CYP2C8): 0.2–0.4 µL/min/pmol P450
fold efficiency of CYP26A1 over CYP26B1 in overall depletion of atRA (CYP26A1 [4]; formation of multiple primary metabolites (4-OH-RA, 18-OH-RA and 16-OH-RA)): approximately 20 fold
Km for CYP26A1 relative to CYP26B1 (CYP26A1 [4]; substrate atRA): two-fold higher
Clint, 4-OH RA formation (CYP26A1 [4]; substrate atRA, CYP26A1): 190 µL/min/pmol P450
Clint, 18-OH RA formation (CYP26A1 [4]; substrate atRA, CYP26A1): 102 µL/min/pmol P450
Vmax, 4-OH RA formation (CYP26A1 [4]; substrate atRA, CYP26A1): 9.5 ± 2.2 pmol/min/pmol P450
Vmax, 18-OH RA formation (CYP26A1 [4]; substrate atRA, CYP26A1): 5.0 ± 0.5 pmol/min/pmol P450
lower Vmax for 18-OH-RA formation compared to 4-OH-RA formation (CYP26A1 [4]; substrate atRA, CYP26A1): 45%

B1: CYP26B1 (Homo sapiens) (protein)
chain: T2 sequence (Q9NR63 1-512)
kcat ([5]; CYP26B1): 0.8 pmol/min/pmol P450
kcat ([5]; CYP26B1, abstract): 0.8 pmol/min/pmol

B2: CYP26A1 (Homo sapiens) (protein)
chain: T1 sequence (O43174 1-497)
kcat ([5]; CYP26A1): 10 pmol/min/pmol P450
kcat ([5]; CYP26A1, abstract): 10 pmol/min/pmol
